# Assay outcomes: PubChem BioAssay, Johns Hopkins Ion Channel Center
# An excerpt weighted towards active compounds, which were near 3.7% of everything screened.
# KCNK9 inh = blocks the human KCNK9 two-pore domain potassium channel; AID 488922; Q9NPC2; 310,000 compounds, 1.2% hits; B-score at 10 µM; HEK293 KCNK9, FluxOR thallium flux fluorescence; stronger effect = lower value;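 active = ratio B-score over 3 SD below the library mean, with starting fluorescence within 5 SD of its mean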;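 note: negative B-score means less thallium flux so channel inhibition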
# hERG rescue = compounds protecting human hERG from proarrhythmic drug block; CHO-hERG, FluxOR thallium flux, dofetilide IC70 present; AID 1511; activation (rescue from dofetilide block), less the hit threshold, % at 10 µM; 310,000 compounds, 0.51% hits;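 active = activation above the mean of controls blocked by dofetilide plus 5 SD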;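 note: thallium influx through hERG after potassium depolarization seen as dye fluorescence rise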
# KCNQ1 pot = potentiates or activates the human KCNQ1 potassium channel. CHO-K1 KCNQ1, thallium flux FluxOR fluorescence; stronger effect = higher value. 310,000 compounds, 0.35% hits. B-score at 10 µM;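 active = fluorescence ratio B-score, a plate-corrected score, at least three library SD, with initial intensity B-score within 5 SD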
#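 Assay system: stable KCNQ1 CHO-K1 line; medium: assay buffer, equal DMSO in all wells; timing: 90 min dye loading and 20 min compound exposure, both at room temperature; technique: kinetic FluxOR thallium fluorescence, 10-s 1-Hz baseline, 110-s post-stimulus read; read-out basis: B score of baseline-normalized fluorescence ratio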
# KCNQ1 block = blocks the human KCNQ1 potassium channel; B-score at 10 µM; CHO-K1 KCNQ1, FluxOR thallium flux fluorescence; stronger effect = higher value; P51787; 310,000 compounds, 1.3% hits;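 active = compounds whose thallium flux B-score, printed positive for inhibition, exceeds three library SD while starting fluorescence stays within three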;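 note: channel opened by potassium depolarization with thallium stimulus after 20 min compound exposure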
# Kir21 inh = blocks the mouse Kir2.1 inward-rectifier potassium channel; HEK293-Kir2.1, FluxOR thallium flux fluorescence; stronger effect = lower value; B-score at 10 µM; 310,000 compounds, 0.85% hits; AID 1672;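 active = fluorescence ratio B-score at or below minus 3 SD of library scores, with starting-brightness B-score within 2 SD, cut at about -4.2 in these data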;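 note: channel flux triggered by added potassium and thallium sulfate stimulus; B-score of peak minus minimum fluorescence over baseline after thallium stimulus; more negative B-score means stronger Kir2.1 block with less thallium influx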
# Target sequence (P35561 whole entry, looked up): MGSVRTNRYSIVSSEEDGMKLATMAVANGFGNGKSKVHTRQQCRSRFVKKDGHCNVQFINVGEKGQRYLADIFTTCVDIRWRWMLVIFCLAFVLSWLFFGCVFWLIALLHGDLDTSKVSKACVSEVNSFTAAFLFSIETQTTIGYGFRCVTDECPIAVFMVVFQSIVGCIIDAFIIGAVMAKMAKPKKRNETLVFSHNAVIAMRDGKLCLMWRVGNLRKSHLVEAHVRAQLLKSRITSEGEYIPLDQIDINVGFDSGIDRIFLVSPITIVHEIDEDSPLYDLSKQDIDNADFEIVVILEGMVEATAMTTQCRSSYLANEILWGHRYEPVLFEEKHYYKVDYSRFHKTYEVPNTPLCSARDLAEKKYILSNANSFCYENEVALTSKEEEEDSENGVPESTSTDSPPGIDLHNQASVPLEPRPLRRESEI
# KCNK3 inh = human KCNK3 channel inhibition, primary screen; O14649; CHO-KCNK3 thallium flux, FluxOR fluorescence; stronger effect = lower value; 340,000 compounds, 0.84% hits; B-score at 10 µM; AID 602410;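 active = B-score under library mean minus 4 SD, starting fluorescence ratio at most library mean plus 5 SD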;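 note: more negative B-score means stronger inhibition of thallium flux through KCNK3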
# * hit, by the source's call; i = inactive; / = not tested or not shown.
SMILES,KCNK9 inh,hERG rescue,KCNQ1 pot,KCNQ1 block,Kir21 inh,KCNK3 inh
COC(=O)C1=C(C)NC2=C(C(=O)CCC2)C1c1ccc(-c2ccsc2C(=O)OC)o1 (centres undefined),i,14.4*,i,i,-1.49,i
O=C(Cc1cccc2ccccc12)N/N=C/c1ccc(Sc2cccc3cccnc23)o1,-9.79*,-8.6,i,i,0.01,/
COc1ccc(-c2c(C)c3ccc(OCC(C)=O)cc3oc2=O)cc1,i,5.7*,i,i,-0.72,/
CC(=O)c1ccc(NC(=O)Nc2ccc([N+](=O)[O-])cc2)cc1,i,-19.4,i,7*,-1.08,i
C=C1/C=C(\C)C(C)(O)CC(O)CC(=O)C(O)C(O)C(C)CC(C)OC(=O)/C(C)=C/CC/C=C/C(OC)C(O)CC(C)C1 (centres undefined),/,/,/,/,/,i
COc1ccccc1N(Cc1ccccc1)S(=O)(=O)c1cccc(C(=O)Nc2ccccn2)c1,i,-10.6,i,i,-0.59,i
CCOc1cc(N2CCOCC2)c(OCC)cc1NC(=O)CN1C(=O)NC(C)(c2ccc(OC)cc2)C1=O (centres undefined),/,/,/,/,/,i
O=C(NCCc1ccccc1)C(=O)NCC1OCCN1S(=O)(=O)c1ccc(Cl)cc1 (centres undefined),i,-10.5,i,i,0.1,i
O=C(NNC(=O)c1ccc(O)cc1O)c1ccc(Cl)cc1,i,-12.4,i,6*,0.05,i
CCOC(=O)Cc1csc(NC(=S)NC(=O)c2ccccc2C)n1,i,1.9,16*,i,2.25,i
COC(=O)c1cccc(-c2ccc(/C=N/N3C(=O)C4C5C=CC(C6CC56)C4C3=O)o2)c1 (centres undefined),i,-12.1,i,7*,0.1,i
O=C(/C=C/c1cccc([N+](=O)[O-])c1)NCCSc1ccccc1,i,-11.1,i,i,-0.06,i
CCOCCCNCc1ccc(OCc2ccccc2Cl)cc1,i,-6.3,i,i,-4.33*,i
COc1ccc(NC(=O)C(=O)NNC(=O)c2cccs2)c(OC)c1,i,12.1*,22*,i,0.84,i
CCC(CC)C(=O)OCC(=O)Nc1cccc(S(=O)(=O)N(C)c2ccccc2)c1,-7.2*,-10.5,i,i,-0.42,i
CC(CCc1ccco1)NC(=O)c1cccc2c1C(=O)N(C1CCCCC1)C2 (centres undefined),i,-14.6,i,i,-0.21,i
O=C(Nc1ccc(N2CCOCC2)cc1)c1ccc(Br)o1,i,-7.8,i,i,0.86,i
CC(C)(C)c1ccccc1NC(=O)c1c(O)c2cccc3c2n(c1=O)CC3,i,-6.2,i,7*,-0.51,/
Cc1ccc(C(=O)NCC2CCCO2)cc1[N+](=O)[O-] (centres undefined),i,4.7*,i,i,1.18,i
CCCCn1c(N)c(N(CCOC)C(=O)c2cc(C)oc2C)c(=O)[nH]c1=O,i,-8.9,i,i,0.58,i
O=C(CNCCC1=CCCCC1)Nc1ccc(N2CCCCCC2)cc1,i,-21.1,i,i,-5.64*,i
C=C(C)COc1ccc(-c2[nH]ncc2Oc2ccccc2OCC)c(O)c1,i,-13.9,i,i,1.27,i
COc1cc(/C=C2\SC(c3ccccc3)=NC2=O)cc(Cl)c1O,i,-7.9,i,i,1.98,-10.4*
O=C(O)C1CCCN1S(=O)(=O)c1ccc(F)cc1 (centres undefined),i,-2.6,i,i,-1.74,i
Cc1csc2c(N3CCN(C(=O)NC(C)(C)C)CC3)ncnc12,i,-4.8,i,i,0.74,i
SMILES,KCNK9 inh,hERG rescue,KCNQ1 pot,KCNQ1 block,Kir21 inh,KCNK3 inh
Cc1ccc(NC(=O)CSc2nnc3ccccn23)cc1,i,-22.3,i,i,1.87,i
OCCC1CN(Cc2ccccc2OC2CCCC2)CCN1Cc1ccsc1 (centres undefined),i,-9.1,i,i,-4.45*,i
CC(C)(C)n1nnnc1C(c1ccncc1)N1CCN(c2ccc(O)cc2)CC1 (centres undefined),i,-6.6,i,i,1.09,i
O=C(Nc1ccccc1Cl)C1C(c2ccccc2)C1(Cl)Cl (centres undefined),i,-10.9,i,6*,-0.55,i
Cc1cccc(NC(=O)CSc2ncnc3sc(C)c(C)c23)n1,i,-2.0,i,i,-1.67,i
O=C(CCS(=O)(=O)c1ccc(Br)s1)N1CCc2ccccc21,i,-11.2,i,i,0.48,i
Cc1nnc(SCc2cc(=O)oc3cc(O)ccc23)n1Cc1ccccc1,i,10.5*,i,i,-0.01,i
COc1c2c(c3c(c1OC)c(=O)c1ccccc1n3C)OCO2,/,/,/,/,/,i
CCSc1nc(=S)cc(C)[nH]1,i,25.4*,24*,i,0.57,i
Cc1ccc(S(=O)(=O)N(C)C)cc1NC(=S)NNC(=O)C(N)=O,i,-7.9,i,i,0.21,i
CC(OC(=O)c1ccccc1O)C(=O)Nc1cccc(Cl)c1 (centres undefined),i,-7.4,i,i,0.16,i
CN1CCN(C(=O)NCC23CC4CC(CC(C4)C2)C3)CC1,i,-14.2,i,i,-0.94,i
O=C(CNC(=O)c1cccs1)Nc1ccncc1,i,-7.8,i,i,-0.98,i
O=C(Cc1coc2cc3c(cc12)CCC3)NC1CCCCCCC1,i,-4.2,i,i,1.66,i
CCOC(=O)C1CCCN(C(=O)c2cc(Nc3ccc(OC)c(OC)c3)nc3ccccc23)C1 (centres undefined),i,-7.3,i,i,1.18,i
CCn1c(C)c(C(C)=O)c(N2CCN(c3ccccn3)CC2)nc1=S,-6.67*,1.5,i,i,2.3,i
CCc1ccccc1NC(=O)c1ccccc1Sc1ccc([N+](=O)[O-])cc1Cl,-7.16*,-3.7,i,i,0.82,i
C/C(=N\Nc1nc(N2CCCCCC2)nc(N2CCCCCC2)n1)c1ccccc1,i,-12.6,i,14*,-1.7,i
CCOC(=O)Cn1c(=NC(=O)CSC(C)=O)sc2cc(OC)ccc21,-8.07*,-11.2,i,i,0.52,i
Cn1c(N)c(C(=O)CSc2nnc(C3CC3)n2-c2ccccc2)c(=O)n(C)c1=O,/,/,/,/,/,i
COc1ccc(NC(=O)C(=O)NNC(=O)c2cccs2)cc1,i,6.9*,i,i,-1.63,i
COc1ccc(/C=C(/C(=O)Nc2ccccc2C(=O)NC(C)C)c2ccccc2)cc1,i,-13.3,i,6*,0.2,i
O=[N+]([O-])c1ccc(/C=C/c2ccc3cccc([N+](=O)[O-])c3n2)cc1,i,-4.5,i,i,0.51,i
CC(=O)Nc1cccc2ccc(O)cc12,/,/,/,/,/,i
